Results: ChEMBL document CHEMBL3352026, “Structure-activity relationship of highly potent galactonoamidine inhibitors toward β-galactosidase (Aspergillus oryzae)” (J Med Chem, 2014)

Target: T1, Beta-galactosidase (Aspergillus oryzae, UniProt Q2U7N3)
T1 sequence (Q2U7N3 whole entry): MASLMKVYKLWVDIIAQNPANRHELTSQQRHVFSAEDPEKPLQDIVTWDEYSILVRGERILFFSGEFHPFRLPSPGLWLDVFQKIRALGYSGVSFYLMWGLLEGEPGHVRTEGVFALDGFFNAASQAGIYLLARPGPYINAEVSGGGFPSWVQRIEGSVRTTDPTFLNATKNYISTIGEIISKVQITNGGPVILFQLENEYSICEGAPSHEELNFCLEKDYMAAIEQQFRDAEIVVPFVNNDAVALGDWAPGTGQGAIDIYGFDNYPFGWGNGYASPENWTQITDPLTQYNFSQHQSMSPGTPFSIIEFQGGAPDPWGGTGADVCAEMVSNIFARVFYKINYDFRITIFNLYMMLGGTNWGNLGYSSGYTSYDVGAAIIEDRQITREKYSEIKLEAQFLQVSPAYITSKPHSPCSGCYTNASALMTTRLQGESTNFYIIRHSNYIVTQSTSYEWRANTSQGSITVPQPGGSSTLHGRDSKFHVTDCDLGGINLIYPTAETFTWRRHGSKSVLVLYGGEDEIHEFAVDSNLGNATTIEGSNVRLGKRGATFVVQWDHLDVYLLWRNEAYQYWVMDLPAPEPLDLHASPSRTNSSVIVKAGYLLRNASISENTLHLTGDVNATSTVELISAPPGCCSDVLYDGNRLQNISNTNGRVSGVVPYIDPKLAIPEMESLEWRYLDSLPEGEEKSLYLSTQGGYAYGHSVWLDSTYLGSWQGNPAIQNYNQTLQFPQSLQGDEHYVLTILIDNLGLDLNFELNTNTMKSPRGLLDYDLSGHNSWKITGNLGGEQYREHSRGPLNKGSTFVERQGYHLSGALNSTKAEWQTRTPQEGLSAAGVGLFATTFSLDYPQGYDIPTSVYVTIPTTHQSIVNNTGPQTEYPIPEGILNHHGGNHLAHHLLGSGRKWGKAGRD
Experiment: Inhibition of Aspergillus oryzae beta-galactosidase using 2-chloro-4-nitrophenyl beta-Dgalactopyranoside as substrate by spectrophotometry
In short: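 Dextrin-stabilised lyophilised A. oryzae enzyme in 50 mM acetate, pH 5.00, 30 °C, 100 μL. Substrate plus inhibitor preincubated 30 min before enzyme addition. 2-chloro-4-nitrophenolate read at 405 nm. […] For IC50, substrate was fixed, inhibitor 5 × 10⁻⁴–50 μM, read at 60 min against blanks, in duplicate.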

| Structure (SMILES) | Ki | IC50 |
| --- | --- | --- |
| COc1ccc(C/N=C2\N[C@H](CO)[C@H](O)[C@H](O)[C@H]2O)cc1 | 17.1 nM |  |
| OC[C@H]1N/C(=N\Cc2ccc(C(F)(F)F)cc2)[C@H](O)[C@@H](O)[C@H]1O | 15.7 nM |  |
| OC[C@H]1N/C(=N\Cc2ccc(F)cc2)[C@H](O)[C@@H](O)[C@H]1O | 10.1 nM |  |
| CC(C)(C)c1ccc(C/N=C2\N[C@H](CO)[C@H](O)[C@H](O)[C@H]2O)cc1 | 20.6 nM |  |
| OC[C@H]1N/C(=N\Cc2ccccc2F)[C@H](O)[C@@H](O)[C@H]1O | 16.1 nM |  |
| OC[C@H]1N/C(=N\Cc2cccc(F)c2)[C@H](O)[C@@H](O)[C@H]1O | 20.3 nM |  |
| OC[C@H]1N/C(=N\Cc2ccccc2)[C@H](O)[C@@H](O)[C@H]1O | 21.1 nM |  |
| Cc1ccccc1C/N=C1\N[C@H](CO)[C@H](O)[C@H](O)[C@H]1O | 23.6 nM |  |
| Cc1cccc(C/N=C2\N[C@H](CO)[C@H](O)[C@H](O)[C@H]2O)c1 | 29.4 nM |  |
| Cc1ccc(C/N=C2\N[C@H](CO)[C@H](O)[C@H](O)[C@H]2O)cc1 | 8 nM | 36 nM |
| CCC/N=C1\N[C@H](CO)[C@H](O)[C@H](O)[C@H]1O | 149 nM |  |
| CCCCCCC/N=C1\N[C@H](CO)[C@H](O)[C@H](O)[C@H]1O | 10.8 nM | 107 nM |
| CCCCCCCCCCCC/N=C1\N[C@H](CO)[C@H](O)[C@H](O)[C@H]1O | 48.4 nM |  |
| CCCCC(CC)/N=C1\N[C@H](CO)[C@H](O)[C@H](O)[C@H]1O (stereo partly drawn) | 7.8 nM | 22 nM |
| OC[C@H]1N/C(=N\CCCc2ccccc2)[C@H](O)[C@@H](O)[C@H]1O | 8.6 nM | 36 nM |
| OC[C@H]1N/C(=N\C2CC2)[C@H](O)[C@@H](O)[C@H]1O | 31.9 nM |  |
| OC[C@H]1N/C(=N\C2CCCCC2)[C@H](O)[C@@H](O)[C@H]1O | 602 nM | 4800 nM |
| OC[C@H]1N/C(=N\CC2CC2)[C@H](O)[C@@H](O)[C@H]1O | 9.5 nM | 0.86 nM |
| OC[C@H]1N/C(=N\CC2CCCCC2)[C@H](O)[C@@H](O)[C@H]1O | 11.3 nM | 22 nM |
| OC[C@H]1N/C(=N\CC2CCCCCC2)[C@H](O)[C@@H](O)[C@H]1O | 6.3 nM | 36 nM |
| N=C1N[C@H](CO)[C@H](O)[C@H](O)[C@H]1O | 150 nM |  |
| O=C1N[C@H](CO)[C@H](O)[C@H](O)[C@H]1O | 615 nM |  |

Target: not listed separately
Experiment: Inhibition of almond beta-glucosidase
Design: species or system Prunus dulcis

| Ki | Structure (SMILES) |
| --- | --- |
| ≤ 1.2 nM | OC[C@H]1N/C(=N/CCc2ccccc2)[C@H](O)[C@@H](O)[C@H]1O |

Target: not listed separately
Experiment: Inhibition of Aspergillus niger beta-glucosidase

| Ki | Structure (SMILES) |
| --- | --- |
| ≤ 1.2 nM | OC[C@H]1N/C(=N/CCc2ccccc2)[C@H](O)[C@@H](O)[C@H]1O |

Target: not listed separately
Experiment: Inhibition of Caldicellulosiruptor saccharolyticus beta-glucosidase

| Ki | Structure (SMILES) |
| --- | --- |
| ≤ 1.2 nM | OC[C@H]1N/C(=N/CCc2ccccc2)[C@H](O)[C@@H](O)[C@H]1O |
